Assay results as given in ChEMBL document CHEMBL1255187, “Structure-based design and synthesis of potent, ethylenediamine-based, mammalian farnesyltransferase inhibitors as anticancer agents” (J Med Chem, 2010).

Organism: Homo sapiens
Assay: Selectivity ratio of IC50 for human geranylgeranyltransferase-1 to IC50 for human farnesyltransferase

SMILES | Selectivity ratio
Cn1cnc(S(=O)(=O)N(Cc2ccccc2)[C@@H]2CCC[C@@H]2N(Cc2cncn2C)c2ccc(C#N)cc2)c1 (racemic) | > 10
Cn1cnc(S(=O)(=O)N(CCN(Cc2cncn2C)c2ccc(C#N)c(F)c2)CC2CCN(c3ncccn3)CC2)c1 | 41
Cn1cnc(S(=O)(=O)N(CCN(Cc2cncn2C)c2c(F)cc(C#N)cc2F)CC2CCN(c3ncccn3)CC2)c1 | > 34
Cn1cncc1CN(CCN(CC1CCCCC1)S(=O)(=O)c1ccccn1)c1ccc(C#N)cc1 | 1.5
Cn1cnc(S(=O)(=O)N(CCN(Cc2cncn2C)c2ccc(C#N)cn2)CC2CCN(c3ncccn3)CC2)c1 | > 91

Next, values leading:

Selectivity ratio | SMILES
11 | Cn1cnc(S(=O)(=O)N(CCCN(Cc2cncn2C)c2ccc(C#N)cc2)Cc2ccccc2)c1
31 | C=C(Br)CN(CCN(Cc1cncn1C)c1ccc(C#N)cc1)S(=O)(=O)c1cn(C)cn1
> 2.7 | Cn1cnc(S(=O)(=O)N(CCN(Cc2cncn2C)c2ccc(C#N)cc2)CC2CCN(C(=O)OC(C)(C)C)CC2)c1
17 | Cn1cnc(S(=O)(=O)N(CCN(Cc2cncn2C)c2ccc(C#N)cc2)CCn2cccc2)c1
15 | Cn1cnc(S(=O)(=O)N(CCN(Cc2cncn2C)c2ccc(C#N)cc2)Cc2ccc(-n3cccc3)cc2)c1
> 14 | C=CCN(CCN(Cc1cncn1C)c1ccc(C#N)cc1)S(=O)(=O)c1cn(C)cn1
12 | Cc1cccc(CN(CCN(Cc2cncn2C)c2ccc(C#N)cc2)S(=O)(=O)c2cn(C)cn2)c1
> 20 | Cn1cnc(S(=O)(=O)N(CCN(Cc2cncn2C)c2ccc(C#N)cc2)CC2CCN(c3ncccn3)CC2)c1

Target: Protein farnesyltransferase (Homo sapiens, UniProt P49354+P49356)
Assay: Inhibition of human farnesyltransferase assessed as incorporation of [3H]FPP into H-Ras-CVLS
Assay type: protein-complex assay
Procedure, shortened: (§1)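 In vitro radiometric assay measuring transfer of [3H]FPP (FTase) or [3H]GGPP (GGTase-I) onto recombinant H-Ras-CVLS or H-Ras-CVLL, respectively.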

SMILES | IC50 [µM]
Cn1cnc(S(=O)(=O)N(Cc2ccccc2)[C@@H]2CCC[C@@H]2N(Cc2cncn2C)c2ccc(C#N)cc2)c1 (racemic) | 1
Cn1cnc(S(=O)(=O)N(CCN(Cc2cncn2C)c2ccc(C#N)c(F)c2)CC2CCN(c3ncccn3)CC2)c1 | 0.23
Cn1cnc(S(=O)(=O)N(CCN(Cc2cncn2C)c2c(F)cc(C#N)cc2F)CC2CCN(c3ncccn3)CC2)c1 | 0.29
Cn1cncc1CN(CCN(CC1CCCCC1)S(=O)(=O)c1ccccn1)c1ccc(C#N)cc1 | 0.4
Cn1cnc(S(=O)(=O)N(CCN(Cc2cncn2C)c2ccc(C#N)cn2)CC2CCN(c3ncccn3)CC2)c1 | 0.11

The remaining lines, values ahead:

IC50 [µM] | SMILES
0.42 | Cn1cnc(S(=O)(=O)N(CCCN(Cc2cncn2C)c2ccc(C#N)cc2)Cc2ccccc2)c1
0.18 | C=C(Br)CN(CCN(Cc1cncn1C)c1ccc(C#N)cc1)S(=O)(=O)c1cn(C)cn1
0.03 | Cn1cnc(S(=O)(=O)N(CCN(Cc2cncn2C)c2ccc(C#N)cc2)CCn2cccc2)c1
0.39 | Cn1cnc(S(=O)(=O)N(CCN(Cc2cncn2C)c2ccc(C#N)cc2)Cc2ccc(-n3cccc3)cc2)c1
0.054 | C=CCN(CCN(Cc1cncn1C)c1ccc(C#N)cc1)S(=O)(=O)c1cn(C)cn1
0.054 | Cc1cccc(CN(CCN(Cc2cncn2C)c2ccc(C#N)cc2)S(=O)(=O)c2cn(C)cn2)c1
0.51 | Cn1cnc(S(=O)(=O)N(CCN(Cc2cncn2C)c2ccc(C#N)cc2)CC2CCN(c3ncccn3)CC2)c1

Target: Protein farnesyltransferase (Mus musculus, UniProt Q61239+Q8K2I1)
Assay: Inhibition of H-Ras farnesylation expressed in mouse NIH3T3 cells
Assay type: functional, cell-based
Procedure, shortened: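 Oncogenic H-Ras-transformed NIH3T3 cells were treated with a range of inhibitor concentrations. Detection used peroxidase-conjugated secondary antibodies and enhanced chemiluminescence. IC50 is the mean of three independent assays ± SD unless stated otherwise.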

IC50 [µM] | SMILES
5.7 | C=C(Br)CN(CCN(Cc1cncn1C)c1ccc(C#N)cc1)S(=O)(=O)c1cn(C)cn1
> 2 | Cn1cnc(S(=O)(=O)N(CCN(Cc2cncn2C)c2ccc(C#N)cc2)CC2CCN(C(=O)OC(C)(C)C)CC2)c1
4.3 | Cn1cnc(S(=O)(=O)N(CCN(Cc2cncn2C)c2ccc(C#N)cc2)CCn2cccc2)c1
4 | Cn1cnc(S(=O)(=O)N(CCN(Cc2cncn2C)c2ccc(C#N)cc2)Cc2ccc(-n3cccc3)cc2)c1
> 10 | C=CCN(CCN(Cc1cncn1C)c1ccc(C#N)cc1)S(=O)(=O)c1cn(C)cn1
0.3 | Cc1cccc(CN(CCN(Cc2cncn2C)c2ccc(C#N)cc2)S(=O)(=O)c2cn(C)cn2)c1
> 10 | Cn1cnc(S(=O)(=O)N(CCN(Cc2cncn2C)c2ccc(C#N)cc2)CC2CCN(c3ncccn3)CC2)c1
0.268 | Cn1cncc1CN(CCN(CC1CCCCC1)S(=O)(=O)c1ccccn1)c1ccc(C#N)cc1

Target: Geranylgeranyl transferase type 1 (Mus musculus, UniProt Q61239+Q8BUY9)
Assay: Inhibition of Rap1A geranylgeranylation expressed in mouse NIH3T3 cells
Assay type: functional, cell-based
Procedure, shortened: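 Oncogenic H-Ras-transformed NIH3T3 cells were treated with a range of inhibitor concentrations. […] Detection used peroxidase-conjugated secondary antibodies and enhanced chemiluminescence. IC50 is the mean of three independent assays ± SD unless stated otherwise.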

IC50 [µM] | SMILES
> 10 | C=C(Br)CN(CCN(Cc1cncn1C)c1ccc(C#N)cc1)S(=O)(=O)c1cn(C)cn1
> 2 | Cn1cnc(S(=O)(=O)N(CCN(Cc2cncn2C)c2ccc(C#N)cc2)CC2CCN(C(=O)OC(C)(C)C)CC2)c1
> 10 | Cn1cnc(S(=O)(=O)N(CCN(Cc2cncn2C)c2ccc(C#N)cc2)CCn2cccc2)c1
> 10 | Cn1cnc(S(=O)(=O)N(CCN(Cc2cncn2C)c2ccc(C#N)cc2)Cc2ccc(-n3cccc3)cc2)c1
> 10 | C=CCN(CCN(Cc1cncn1C)c1ccc(C#N)cc1)S(=O)(=O)c1cn(C)cn1
> 10 | Cc1cccc(CN(CCN(Cc2cncn2C)c2ccc(C#N)cc2)S(=O)(=O)c2cn(C)cn2)c1
> 10 | Cn1cnc(S(=O)(=O)N(CCN(Cc2cncn2C)c2ccc(C#N)cc2)CC2CCN(c3ncccn3)CC2)c1
6.2 | Cn1cncc1CN(CCN(CC1CCCCC1)S(=O)(=O)c1ccccn1)c1ccc(C#N)cc1

Target: Geranylgeranyl transferase type I (Homo sapiens, UniProt P49354+P53609)
Assay: Inhibition of human geranylgeranyltransferase-1 assessed as incorporation of [3H]GGPP into H-Ras-CVLL
Assay type: protein-complex assay
Procedure, shortened: as §1

SMILES | IC50 [µM]
Cn1cnc(S(=O)(=O)N(Cc2ccccc2)[C@@H]2CCC[C@@H]2N(Cc2cncn2C)c2ccc(C#N)cc2)c1 (racemic) | > 10
Cn1cnc(S(=O)(=O)N(CCN(Cc2cncn2C)c2ccc(C#N)c(F)c2)CC2CCN(c3ncccn3)CC2)c1 | 9.4
Cn1cnc(S(=O)(=O)N(CCN(Cc2cncn2C)c2c(F)cc(C#N)cc2F)CC2CCN(c3ncccn3)CC2)c1 | > 10
Cn1cncc1CN(CCN(CC1CCCCC1)S(=O)(=O)c1ccccn1)c1ccc(C#N)cc1 | 0.61
Cn1cnc(S(=O)(=O)N(CCN(Cc2cncn2C)c2ccc(C#N)cn2)CC2CCN(c3ncccn3)CC2)c1 | > 10

Continued, values first:

IC50 [µM] | SMILES
4.6 | Cn1cnc(S(=O)(=O)N(CCCN(Cc2cncn2C)c2ccc(C#N)cc2)Cc2ccccc2)c1
5.5 | C=C(Br)CN(CCN(Cc1cncn1C)c1ccc(C#N)cc1)S(=O)(=O)c1cn(C)cn1
> 10 | Cn1cnc(S(=O)(=O)N(CCN(Cc2cncn2C)c2ccc(C#N)cc2)CC2CCN(C(=O)OC(C)(C)C)CC2)c1
0.51 | Cn1cnc(S(=O)(=O)N(CCN(Cc2cncn2C)c2ccc(C#N)cc2)CCn2cccc2)c1
5.8 | Cn1cnc(S(=O)(=O)N(CCN(Cc2cncn2C)c2ccc(C#N)cc2)Cc2ccc(-n3cccc3)cc2)c1
> 10 | C=CCN(CCN(Cc1cncn1C)c1ccc(C#N)cc1)S(=O)(=O)c1cn(C)cn1
0.63 | Cc1cccc(CN(CCN(Cc2cncn2C)c2ccc(C#N)cc2)S(=O)(=O)c2cn(C)cn2)c1
> 10 | Cn1cnc(S(=O)(=O)N(CCN(Cc2cncn2C)c2ccc(C#N)cc2)CC2CCN(c3ncccn3)CC2)c1
